Source: PMC9052575 (RSC Advances, 2020)
Where two headings read alike, the source gives them in different places.

Legend:
MDA-MB-231 cells = assay: MTT anti-proliferative assay, MDA-MB-231; format: cell-based, human; conditions: read-out: IC50 against MDA-MB-231 cells
MCF-7 cells = assay: MTT anti-proliferative assay, MCF-7; format: cell-based, human; conditions: for IC50: read-out: IC50 against MCF-7 cells
HEK-293 cells = assay: MTT toxicity assay, normal/non-tumor HEK-293 cells; format: cell-based; conditions: Homo sapiens, HEK293, read-out: IC50 against HEK-293 cells
Method in brief: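 HEK-293 cells seeded at 5000 cells/well in triplicate. After 24 h, exposed for 24 h at 37 °C and 5% CO2 to test compound at 1–100 μM, diluted in complete DMEM. MTT (5 mg mL−1 stock in PBS) added for 2 h, then 10% SDS/10 mM HCl for 16 h at 37 °C. OD read at 570 nm.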

[1] = MTT assay, 24 hours treatment, 1-100 μM

| SMILES | IC50 (MDA-MB-231 cells; Homo sapiens, MDA-MB-231, 24 h) | IC50 (MCF-7 cells; Homo sapiens, MCF7, 24 h) | IC50 (MDA-MB-231 cells; [1]) | IC50 (MCF-7 cells; [1]) | IC50 against MCF-7 cells (MCF-7 cells; [1]) | IC50 (HEK-293 cells) |
| --- | --- | --- | --- | --- | --- | --- |
| COc1ccc(/C=C/C(=O)c2ccc(OCc3cn(CCN4C(=O)c5cccc6cccc(c56)C4=O)nn3)cc2)cc1 [12b, (E)-2-(2-(4-((4-(3-(4-Methoxyphenyl)acryloyl)phenoxy)methyl)-1H-1,2,3-triazol-1-yl)ethyl)-1H-benzo[de]isoquinoline-1,3(2H)-dione] | > 100 µM | > 100 µM | – | – | – | – |
| COc1ccc(OC)c(/C=C/C(=O)c2ccc(OCc3cn(CCN4C(=O)c5cccc6cccc(c56)C4=O)nn3)cc2)c1 [12c, (E)-2-(2-(4-((4-(3-(2,5-Dimethoxyphenyl)acryloyl)phenoxy)methyl)-1H-1,2,3-triazol-1-yl)ethyl)-1H-benzo[de]isoquinoline-1,3(2H)-dione] | > 100 µM | > 100 µM | – | – | – | – |
| O=C(/C=C/c1ccc([N+](=O)[O-])cc1)c1ccc(OCc2cn(CCN3C(=O)c4cccc5cccc(c45)C3=O)nn2)cc1 [12d, (E)-2-(2-(4-((4-(3-(4-Nitrophenyl)acryloyl)phenoxy)methyl)-1H-1,2,3-triazol-1-yl)ethyl)-1H-benzo[de]isoquinoline-1,3(2H)-dione] | > 100 µM | > 100 µM | – | – | – | – |
| O=C(C=Cc1ccccc1)c1ccc(OCc2cn(CCCN3C(=O)c4cccc5cccc(c45)C3=O)nn2)cc1 [12e, 2-(3-(4-((4-Cinnamoylphenoxy)methyl)-1H-1,2,3-triazol-1-yl)propyl)-1H-benzo[de]isoquinoline-1,3(2H)-dione] | > 100 µM | > 100 µM | – | – | – | – |
| COc1ccc(/C=C/C(=O)c2ccc(OCc3cn(CCCN4C(=O)c5cccc6cccc(c56)C4=O)nn3)cc2)cc1 [12f, (E)-2-(3-(4-((4-(3-(4-Methoxyphenyl)acryloyl)phenoxy)methyl)-1H-1,2,3-triazol-1-yl)propyl)-1H-benzo[de]isoquinoline-1,3(2H)-dione] | > 100 µM | > 100 µM | – | – | – | – |
| COc1ccc(OC)c(/C=C/C(=O)c2ccc(OCc3cn(CCCN4C(=O)c5cccc6cccc(c56)C4=O)nn3)cc2)c1 [12g, (E)-2-(3-(4-((4-(3-(2,5-Dimethoxyphenyl)acryloyl)phenoxy)methyl)-1H-1,2,3-triazol-1-yl)propyl)-1H-benzo[de]isoquinoline-1,3(2H)-dione] | > 100 µM | > 100 µM | – | – | – | – |
| O=C(/C=C/c1ccc([N+](=O)[O-])cc1)c1ccc(OCc2cn(CCCN3C(=O)c4cccc5cccc(c45)C3=O)nn2)cc1 [12h, (E)-2-(3-(4-((4-(3-(4-nitrophenyl)acryloyl)phenoxy)methyl)-1H-1,2,3-triazol-1-yl)propyl)-1H-benzo[de]isoquinoline-1,3(2H)-dione] | > 100 µM | > 100 µM | – | – | – | – |
| CC1=CC(=O)c2c(O)cccc2C1=O [Plumbagin, reference compound] | – | 3.5 µM | – | – | – | – |

Now from value to molecule, other results behind:

| IC50 (MDA-MB-231 cells; Homo sapiens, MDA-MB-231, 24 h) | IC50 (MCF-7 cells; Homo sapiens, MCF7, 24 h) | IC50 (MDA-MB-231 cells; [1]) | IC50 (MCF-7 cells; [1]) | SMILES | IC50 against MCF-7 cells (MCF-7 cells; [1]) | IC50 (HEK-293 cells) |
| --- | --- | --- | --- | --- | --- | --- |
| > 100 µM | > 100 µM | – | – | CC(=O)N1N=C(c2ccc(OCc3cn(CCN4C(=O)c5cccc6cccc(c56)C4=O)nn3)cc2)CC1c1ccccc1 (stereo not shown) [13a, 2-(2-(4-((4-(1-Acetyl-5-phenyl-4,5-dihydro-1H-pyrazol-3-yl)phenoxy)methyl)-1H-1,2,3-triazol-1-yl)ethyl)-1H-benzo[de]isoquinoline-1,3(2H)-dione] | – | – |
| > 100 µM | > 100 µM | – | – | COc1ccc(C2CC(c3ccc(OCc4cn(CCN5C(=O)c6cccc7cccc(c67)C5=O)nn4)cc3)=NN2C(C)=O)cc1 (stereo not shown) [13b, 2-(2-(4-((4-(1-Acetyl-5-(4-methoxyphenyl)-4,5-dihydro-1H-pyrazol-3-yl)phenoxy)methyl)-1H-1,2,3-triazol-1-yl)ethyl)-1H-benzo[de]isoquinoline-1,3(2H)-dione] | – | – |
| > 100 µM | > 100 µM | – | – | COc1ccc(OC)c(C2CC(c3ccc(OCc4cn(CCN5C(=O)c6cccc7cccc(c67)C5=O)nn4)cc3)=NN2C(C)=O)c1 (stereo not shown) [13c, 2-(2-(4-((4-(1-Acetyl-5-(2,5-dimethoxyphenyl)-4,5-dihydro-1H-pyrazol-3-yl)phenoxy)methyl)-1H-1,2,3-triazol-1-yl)ethyl)-1H-benzo[de]isoquinoline-1,3(2H)-dione] | – | – |
| > 100 µM | > 100 µM | – | – | CC(=O)N1N=C(c2ccc(OCc3cn(CCN4C(=O)c5cccc6cccc(c56)C4=O)nn3)cc2)CC1c1ccc([N+](=O)[O-])cc1 (stereo not shown) [13d, 2-(2-(4-((4-(1-Acetyl-5-(4-nitrophenyl)-4,5-dihydro-1H-pyrazol-3-yl)phenoxy)methyl)-1H-1,2,3-triazol-1-yl)ethyl)-1H-benzo[de]isoquinoline-1,3(2H)-dione] | – | – |
| > 100 µM | > 100 µM | – | – | CC(=O)N1N=C(c2ccc(OCc3cn(CCCN4C(=O)c5cccc6cccc(c56)C4=O)nn3)cc2)CC1c1ccccc1 (stereo not shown) [13e, 2-(3-(4-((4-(1-Acetyl-5-phenyl-4,5-dihydro-1H-pyrazol-3-yl)phenoxy)methyl)-1H-1,2,3-triazol-1-yl)propyl)-1H-benzo[de]isoquinoline-1,3(2H)-dione] | – | – |
| > 100 µM | 98.1 µM | – | – | COc1ccc(C2CC(c3ccc(OCc4cn(CCCN5C(=O)c6cccc7cccc(c67)C5=O)nn4)cc3)=NN2C(C)=O)cc1 (stereo not shown) [13f, 2-(3-(4-((4-(1-Acetyl-5-(4-methoxyphenyl)-4,5-dihydro-1H-pyrazol-3-yl)phenoxy)methyl)-1H-1,2,3-triazol-1-yl)propyl)-1H-benzo[de]isoquinoline-1,3(2H)-dione] | moderate cytotoxicity | > 100 µM |
| > 100 µM | 62.2 µM | – | – | COc1ccc(OC)c(C2CC(c3ccc(OCc4cn(CCCN5C(=O)c6cccc7cccc(c67)C5=O)nn4)cc3)=NN2C(C)=O)c1 (stereo not shown) [13g, 2-(3-(4-((4-(1-Acetyl-5-(2,5-dimethoxyphenyl)-4,5-dihydro-1H-pyrazol-3-yl)phenoxy)methyl)-1H-1,2,3-triazol-1-yl)propyl)-1H-benzo[de]isoquinoline-1,3(2H)-dione] | moderate cytotoxicity | > 100 µM |
| > 100 µM | > 100 µM | – | – | CC(=O)N1N=C(c2ccc(OCc3cn(CCCN4C(=O)c5cccc6cccc(c56)C4=O)nn3)cc2)CC1c1ccc([N+](=O)[O-])cc1 (stereo not shown) [13h, 2-(3-(4-((4-(1-Acetyl-5-(4-nitrophenyl)-4,5-dihydro-1H-pyrazol-3-yl)phenoxy)methyl)-1H-1,2,3-triazol-1-yl)propyl)-1H-benzo[de]isoquinoline-1,3(2H)-dione] | – | – |
| – | – | > 100 µM | > 100 µM | O=C(/C=C/[c-]1cccc1)c1ccc(OCc2cn(CCN3C(=O)c4cccc5cccc(c45)C3=O)nn2)cc1.[Fe+2].c1cc[cH-]c1 [14a, (E)-2-(2-(4-((4-(3-Ferrocenyl-acryloyl)phenoxy)methyl)-1H-1,2,3-triazol-1-yl)ethyl)-1H-benzo[de]isoquinoline-1,3(2H)-dione] | – | – |
| – | – | > 100 µM | > 100 µM | CC(CN1C(=O)c2cccc3cccc(c23)C1=O)n1cc(COc2ccc(C(=O)/C=C/[c-]3cccc3)cc2)nn1.[Fe+2].c1cc[cH-]c1 (stereo not shown) [14b, (E)-2-(2-(4-((4-(3-Ferrocenyl-acryloyl)phenoxy)methyl)-1H-1,2,3-triazol-1-yl)propyl)-1H-benzo[de]isoquinoline-1,3(2H)-dione] | – | – |
| – | – | > 100 µM | > 100 µM | CC(=O)N1N=C(c2ccc(OCc3cn(CCN4C(=O)c5cccc6cccc(c56)C4=O)nn3)cc2)CC1[c-]1cccc1.[Fe+2].c1cc[cH-]c1 (stereo not shown) [15a, 2-(2-(4-((4-(1-Acetyl-5-ferrocenyl-4,5-dihydro-1H-pyrazol-3-yl)phenoxy)methyl)-1H-1,2,3-triazol-1-yl)ethyl)-1H-benzo[de]isoquinoline-1,3(2H)-dione] | – | – |
| – | – | > 100 µM | > 100 µM | CC(=O)N1N=C(c2ccc(OCc3cn(C(C)CN4C(=O)c5cccc6cccc(c56)C4=O)nn3)cc2)CC1[c-]1cccc1.[Fe+2].c1cc[cH-]c1 (stereo not shown) [15b, 2-(2-(4-((4-(1-Acetyl-5-ferrocenyl-4,5-dihydro-1H-pyrazol-3-yl)phenoxy)methyl)-1H-1,2,3-triazol-1-yl)propyl)-1H-benzo[de]isoquinoline-1,3(2H)-dione] | – | – |
